# Screening results deposited in PubChem BioAssay by Broad Institute.
# A selection: hits, their analogues and other compounds. The true share with any hit is near 3.7%.
# ERAP1 HTS inh = human ERAP1 aminopeptidase inhibitors, primary screen, biochemical, single point, plate reader; Endoplasmic reticulum aminopeptidase 1 (Homo sapiens), Q9NZ08; recombinant ERAP1, Leu-AMC fluorescence, 60 min; inhibition, % at 10.7 µM; 340,000 tested, 0.15% active;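 active means mean replicate inhibition of at least 30%, or all replicates individually reaching that 30% level; inactive means mean below 30% and not every replicate reaching it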;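 further: 0% = neutral control wells and 100% = L-leucinethiol positive control wells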
# F508del corr = F508del CFTR correction, initial screen, CFBE line, single point. AID 720511, 2013. activity (quench increase), % at 7.58 µM. 350,000 tested, 0.36% active. CFBE cells, YFP halide quenching; stimulated with forskolin plus potentiator P3; % fluorescence drop versus neutral controls;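 active means mean added fluorescence quench of at least 8% versus neutral control, with both replicates also reaching 8%; inconclusive means only one of the mean or replicate conditions met; inactive means mean below 8% and not both replicates reaching 8%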;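 further: cells transiently co-express mutant CFTR-F508del with the halide-sensitive YFP; corrector assay measuring rescue of mutant channel to the surface after 24 h compound exposure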
# E-sel inducer = E-selectin induction in HUVECs, primary screen, imaging, HUVEC, immunofluorescence imaging, single point | P16581 | normalized: neutral wells 0, TNF-alpha wells 100 | activation, % at 7.58 µM | 260,000 tested, 0.37% active;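 active means mean E-selectin-positive cell signal at least 10% of the positive control, reached in at least 60% of replicates, without over 20% cell loss; inconclusive means no rule given, readout overlaps actives, possibly toxicity-flagged; inactive means the rest, including those meeting only one limit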
#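 assay system = HUVEC, human umbilical vein endothelial cells | input = 3,000 HUVEC seeded per well | medium = EGM-2 growth medium on 0.1% gelatin-coated wells | dosing = one compound dose added by pin transfer | signal = immunofluorescence imaging | read-out basis = % PE-positive cells | control set = TNF-alpha, DMSO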
# DENV2 CPE rescue = inhibitors of DENV2 cytopathic effect, primary screen, cell-based, plate reader, single concentration; 350,000 tested, 1.7% active; AID 651640, 2012; DENV2-infected cells, cytopathic effect rescue; CPE inhibition, % at 9.99 µM; in the data active means CPE inhibition above about 20%, passing the limit was not always enough; inconclusive means no clear call, values can overlap the other calls; tested in BHK-21 cells;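 further: 0% = median of neutral control wells and 100% = median of positive control wells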
# FGF22 binding = binders of human FGF22 protein, primary screen, FGF22 synaptogenesis inhibitor project, biophysical, thermal shift, single point; Fibroblast growth factor 22 (Homo sapiens), Q9HCT0; recombinant FGF22 thermal shift, SYPRO orange fluorescence; percent of sucrose octasulfate shift, DMSO zero; activity (Tm shift, normalised), % at 9.99 µM; 340,000 tested, 1.5% active;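 active means mean Tm shift, scaled 0 neutral to 100 positive control, at about 1.3% or above, every replicate too, limit read from the data; inconclusive means no clear call, values can overlap the other calls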
# Target sequence (Q9HCT0 whole entry, looked up): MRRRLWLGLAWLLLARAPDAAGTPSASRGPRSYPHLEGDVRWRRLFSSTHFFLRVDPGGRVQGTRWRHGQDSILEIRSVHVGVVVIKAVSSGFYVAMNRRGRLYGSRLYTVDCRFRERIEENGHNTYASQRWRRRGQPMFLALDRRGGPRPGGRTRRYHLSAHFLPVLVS
# An asterisk follows results filed as active; u = inconclusive; x = no result given.
SMILES,ERAP1 HTS inh,F508del corr,E-sel inducer,DENV2 CPE rescue,FGF22 binding
CCNC(=O)C[C@H]1CC[C@H]2[C@@H](COC[C@@H](O)CN2Cc2ccc(Cl)c(Cl)c2)O1,4,4,0,105*,0
O=C(NC[C@H]1N[C@H](CO)[C@@H]1c1ccc(C2=CCCCC2)cc1)c1cccc(F)c1,x,1,0,10,-1
CO[C@H]1CN(C)C(=O)c2cc(NC(=O)C3CCOCC3)ccc2OC[C@@H](C)N(C(=O)c2ccccc2)C[C@H]1C,x,0,3,x,x
CNC(=S)Nc1ccc(-c2nc3ccc(C)cc3s2)cc1,-1,1,3,-4,22*
Cc1ccc(C2C(=O)c3ccccc3C2=O)cc1,-1,5,0,u,0
C[C@@H]1CN([C@H](C)CO)C(=O)c2cc(NC(=O)CCC(F)(F)F)ccc2O[C@@H](C)CCCCO[C@@H]1CN(C)C(=O)C1CCCCC1,-1,3,0,88*,1
C[C@@H]1CN([C@@H](C)CO)C(=O)Cc2cc(NC(=O)Nc3cccc4ccccc34)ccc2O[C@@H]1CN(C)Cc1ccc(Cl)c(Cl)c1,-2,9.9*,-1,-9,0
C[C@H](CO)N1C[C@H](C)[C@H](CN(C)C(=O)CCC(F)(F)F)OCCCC[C@H](C)Oc2ccc(NS(=O)(=O)c3cn(C)cn3)cc2C1=O,4,-1,0,-7,0
Cc1cccc(S(=O)(=O)N(C)C[C@H]2OCc3cn(nn3)CCCC(=O)N([C@@H](C)CO)C[C@H]2C)c1,-1,0,0,-1,0
C[C@H](CO)N1C[C@H](C)[C@H](CN(C)Cc2ccncc2)Oc2ccc(NC(=O)CCC(F)(F)F)cc2CC1=O,-2,1,314*,0,0
COc1ccc(Cl)cc1NC(=O)CN(C)CC(=O)Nc1cc(OC)c(OC)c(OC)c1,1,13*,1,-9,0
N#Cc1cccc(NS(=O)(=O)c2ccc(S(=O)(=O)N3CCOCC3)cc2)c1,3,-3,x,-4,0
CCCCc1c(-c2ccccc2OC)ncn1CCc1ccccc1OC,4,1,0,-6,0
COc1ccc(NC(=O)N(C)C[C@@H]2OCCCC[C@@H](C)Oc3ccc(NC(=O)CCCN(C)C)cc3C(=O)N([C@@H](C)CO)C[C@H]2C)cc1,1,1,0,67*,0
CC(=O)Nc1sc2c(c1-c1nc3ccccc3s1)CN(C(C)C)CC2,1,24*,1,3,0
COc1ccc(N2C(=O)C(CN3CCN(C)CC3)C2c2ccccc2)cc1 (stereo unspecified),-5,-1,x,-4,44*
CCOc1ncccc1C(=O)OC(C)C(=O)NC(=O)NC1CCCCC1 (stereo unspecified),0,2,3,7,43*
Cc1ccccc1OCC(=O)Nc1ccccc1-c1ccccc1NC(=O)COc1ccccc1C,x,x,1,x,x
CNC[C@@H]1OCCCC[C@@H](C)Oc2ccc(NS(=O)(=O)c3ccc(OC)cc3)cc2C(=O)N([C@@H](C)CO)C[C@H]1C,x,0,0,x,x
CCN(CC(=O)Nc1ccc(NC(C)=O)cc1)C(=O)/C=C/c1ccccc1,0,-2,-1,8,0
COc1ccc2c3c([nH]c2c1)[C@@H](CO)N(C)CC31CCN(C(=O)NC(C)C)CC1,x,0,0,u,x
C[C@@H]1CN([C@H](C)CO)S(=O)(=O)c2ccc(-c3cccnc3)cc2O[C@@H]1CN(C)C(=O)NC1CCCC1,-1,0,-4,9,0
